{
  "source": "ChEMBL document CHEMBL5053511",
  "about": "“Discovery of a Novel BCL-XL PROTAC Degrader with Enhanced BCL-2 Inhibition” (J Med Chem, 2021)",
  "key": {"[1]": {"target": "T1, von Hippel-Lindau disease tumor suppressor/Bcl-2-like protein 1 (Homo sapiens, UniProt Q07817+P40337)", "assay": "Protac activity at VHL/BCL-XL in human MOLT-4 cells assessed as induction of BCL-XL degradation at 100 nM measured up to 72 hrs by Western blot analysis", "type": "cell-based", "how_it_was_run": "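MOLT-4 cells were treated with 100 nM for a series of times. For washout, cells were treated for 16 h and sampled at times after compound removal. BCL-XL and β-actin were immunoblotted.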"}, "[2]": {"target": "T1, von Hippel-Lindau disease tumor suppressor/Bcl-2-like protein 1", "assay": "Protac activity at VHL/BCL-XL in human platelets assessed as decrease in BCL-XL protein level at up to […] measured after 16 hrs by Western blot analysis", "settings": "Platelet", "how_it_was_run": "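Washed human platelets were treated for 16 h at a range of concentrations, and BCL-XL was measured by western blotting.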"}, "Platelet": {"system": "Platelet", "assay": "Cytotoxicity against platelets in human PRP assessed as reduction in cell viability measured after 48 hrs by MTS assay", "type": "cell-based", "how_it_was_run": "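Washed human platelets from PRP were kept in HEPES Tyrode's buffer with 1 µM PGE1 and 0.2 units/mL apyrase at 2×10^8/mL.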"}, "[3]": {"target": "T1, von Hippel-Lindau disease tumor suppressor/Bcl-2-like protein 1", "assay": "Protac activity at VHL/BCL-XL in human RS4-11 cells assessed as decrease in BCL-XL protein level by densitometric analysis", "type": "cell-based", "how_it_was_run": "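MOLT-4 or RS4;11 cells were treated at a range of concentrations for 16 h. BCL-XL was immunoblotted with β-actin loading control, and band densitometry was normalised to β-actin. Mean ± SD of three independent experiments in triplicate.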"}, "RS4-11": {"system": "RS4-11", "assay": "Cytotoxicity against human RS4-11 cells assessed as reduction in cell viability measured after 48 hrs by MTS assay", "type": "functional, cell-based", "settings": "RS4-11, 48 h"}, "MOLT-4 [4]": {"system": "MOLT-4", "assay": "Cytotoxicity against human MOLT-4 cells assessed as reduction in cell viability measured after 48 hrs by MTS assay", "type": "functional, cell-based", "settings": "MOLT-4, 48 h"}, "MOLT-4 [5]": {"system": "MOLT-4", "assay": "Induction of apoptosis in human MOLT-4 cells assessed as […] in cleaved caspase-3 level at up to 1000 nM measured after 16 hrs by immunoblotting analysis", "type": "functional, cell-based", "how_it_was_run": "(§1)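 MOLT-4 cells were treated at a range of concentrations for 16 h. Lysates were immunoblotted for cleaved and full caspase-3, cleaved and full PARP, and β-actin; blots representative of three experiments.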"}, "MOLT-4 [6]": {"system": "MOLT-4", "assay": "Induction of apoptosis in human MOLT-4 cells assessed as […] in full caspase-3 level at up to 1000 nM measured after 16 hrs by immunoblotting analysis", "type": "functional, cell-based", "how_it_was_run": "as §1"}, "MOLT-4 [7]": {"system": "MOLT-4", "assay": "Induction of apoptosis in human MOLT-4 cells assessed as early apoptotic cells at 10 nM measured after 48 hrs by annexinV-FITC/propidium iodide staining based flow cytometry (reference value: 2%)", "type": "functional"}, "MOLT-4 [8]": {"system": "MOLT-4", "assay": "Induction of apoptosis in human MOLT-4 cells assessed as late apoptotic cells at 10 nM measured after 48 hrs by annexinV-FITC/propidium iodide staining based flow cytometry (reference value: 1%)", "type": "functional"}, "MOLT-4 [9]": {"system": "MOLT-4", "assay": "Induction of apoptosis in human MOLT-4 cells assessed as late apoptotic cells at 10 nM measured after 48 hrs in presence of QVD by annexinV-FITC/propidium iodide staining based flow cytometry (reference value: 1%)", "type": "functional"}, "Bcl-2-like protein 1": {"target": "Bcl-2-like protein 1 (Homo sapiens, UniProt Q07817)", "sequence (Q07817 whole entry)": "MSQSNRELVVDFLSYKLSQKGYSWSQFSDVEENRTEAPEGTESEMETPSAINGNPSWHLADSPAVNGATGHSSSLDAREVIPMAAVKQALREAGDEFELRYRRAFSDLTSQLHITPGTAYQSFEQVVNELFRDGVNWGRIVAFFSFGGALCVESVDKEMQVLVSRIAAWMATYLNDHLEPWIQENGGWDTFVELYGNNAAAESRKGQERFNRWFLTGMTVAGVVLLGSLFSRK", "assay": "Displacement of biotin-tagged LWAAQRYGRELRRMSDEFEGSFKGL from human BCL-XL expressed in Escherichia coli measured after 2 hrs by AlphaScreen assay", "how_it_was_run": "(§2)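 AlphaScreen displacement, run with or without VCB. Anti-His acceptor beads were added for 1 h at room temperature, then streptavidin donor beads for 30 min in the dark. Ki was fitted by one-site competitive model from peptide concentration and measured Kd values; reported as mean ± SD of at least two experiments in triplicate.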"}, "[10]": {"assay": "Binding affinity to human BCL-XL expressed in Escherichia coli/recombinant human VHL (54 to end residues) fused to human N-terminal GST-tagged elongin-C/elongin -B/N-terminal His-tagged CUL2/Rbx1 expressed in baculovirus infected Sf21 insect cells measured after 2 hrs by AlphaScreen assay", "how_it_was_run": "as §2, with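 “VCB. Biotin-Bim (80 nM, for BCL-2) or biotin-Bad (16 nM, for BCL-XL) was combined with serially diluted compound and 6×His protein in 25 mM HEPES pH 7.5, 100 mM NaCl, 0.1% BSA, 0.005% Tween 20.” for “VCB.”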"}, "[11]": {"assay": "Binding affinity to C-terminal His-tagged human BCL-2 (1 to 211 residues) expressed in Escherichia coli/recombinant human VHL (54 to end residues) fused to human N-terminal GST-tagged elongin-C/elongin -B/N-terminal His-tagged CUL2/Rbx1 expressed in baculovirus infected Sf21 insect cells assessed as ternary complex formation at up to 100000 nM measured after 30 mins by AlphaLISA assay", "how_it_was_run": "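Cell-free ternary complex AlphaLISA: 6×His-tagged BCL-XL, BCL-2 or MCL-1 (20 nM) mixed with serially diluted compound (4× dilution) and GST-VCB (20 nM) in 25 mM HEPES pH 7.5, 100 mM NaCl, 0.1% BSA, 0.005% Tween 20. After 30 min at room temperature, glutathione donor beads were added for 15 min, then anti-His acceptor beads for 45 min in the dark. Luminescence was plotted against log compound concentration.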"}, "[12]": {"target": "T1, von Hippel-Lindau disease tumor suppressor/Bcl-2-like protein 1", "assay": "Binding affinity to Halo-tagged VHL/HiBiT-tagged BCL-XL (unknown origin) expressed in HEK293T cells assessed as ternary complex formation at up to 100000 nM measured after 6 hrs by NanoBRET assay", "type": "cell-based", "how_it_was_run": "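NanoBRET in live HEK 293T cells. Cells were transfected with HaloTag-VHL (1 µg), HiBit-BCL-XL or HiBit-BCL-2 (10 ng) and LgBit (10 ng). After 24 h they were seeded at 2×10^4 per well in Opti-MEM with 4% FBS, with or without HaloTag 618 ligand, and held overnight. Serial compound doses were given for 6 h at 37 °C, then Nano-Glo substrate was added and mBRET ratios read. Mean ± s.e.m. of two experiments in triplicate.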"}, "[13]": {"target": "T1, von Hippel-Lindau disease tumor suppressor/Bcl-2-like protein 1", "assay": "Binding affinity to VHL/ BCL-XL in human RS4-11 cells assessed as ternary complex formation at up to 300 nM measured after 12 hrs by immunoprecipitation assay", "type": "cell-based"}, "[14]": {"target": "T2, von Hippel-Lindau disease tumor suppressor/Apoptosis regulator Bcl-2 (Homo sapiens) (UniProt P10415+P40337)", "T2 sequence (P10415 whole entry, looked up)": "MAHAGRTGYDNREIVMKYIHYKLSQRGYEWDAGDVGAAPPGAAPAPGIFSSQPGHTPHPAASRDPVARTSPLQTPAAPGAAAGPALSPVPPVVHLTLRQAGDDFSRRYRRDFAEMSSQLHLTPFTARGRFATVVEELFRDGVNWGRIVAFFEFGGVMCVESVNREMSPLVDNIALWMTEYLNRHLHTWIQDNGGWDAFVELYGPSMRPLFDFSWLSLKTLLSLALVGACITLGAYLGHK", "T2 sequence (P40337 whole entry, looked up)": "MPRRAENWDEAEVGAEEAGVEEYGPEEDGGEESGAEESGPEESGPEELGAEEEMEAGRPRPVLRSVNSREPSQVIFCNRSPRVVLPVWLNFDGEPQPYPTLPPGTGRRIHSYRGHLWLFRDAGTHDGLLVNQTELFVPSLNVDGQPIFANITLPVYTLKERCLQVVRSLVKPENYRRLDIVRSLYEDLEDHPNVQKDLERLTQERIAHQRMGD", "assay": "Binding affinity to VHL/BCL-2 in human RS4-11 cells assessed as ternary complex formation at up to 300 nM measured after 12 hrs by immunoprecipitation assay", "type": "cell-based"}, "[15]": {"target": "T1, von Hippel-Lindau disease tumor suppressor/Bcl-2-like protein 1", "assay": "Binding affinity to VHL/ BCL-XL in human RS4-11 cells assessed as ternary complex formation at up to 300 nM measured after 12 hrs in presence of VHL-032 by immunoprecipitation assay", "type": "cell-based"}, "[16]": {"target": "T2, von Hippel-Lindau disease tumor suppressor/Apoptosis regulator Bcl-2 (Homo sapiens)", "assay": "Binding affinity to VHL/BCL-2 in human RS4-11 cells assessed as ternary complex formation at up to 300 nM measured after 12 hrs in presence of VHL-032 by immunoprecipitation assay", "type": "cell-based"}},
  "note": "Active and inactive are the calls of the source. No cut-off for these calls is given here.",
  "data": [
    {"compound": "Cc1ncsc1-c1ccc([C@H](C)NC(=O)[C@@H]2C[C@@H](O)CN2C(=O)[C@@H](NC(=O)CCCCCCCCC(=O)NC[C@]2(C)CCC(c3ccc(Cl)cc3)=C(CN3CCN(c4ccc(C(=O)NS(=O)(=O)c5ccc(N[C@H](CCN6CCOCC6)CSc6ccccc6)c(S(=O)(=O)C(F)(F)F)c5)cc4)CC3)C2)C(C)(C)C)cc1", "values": [
      {"measurement": "Activity", "setting": "[1]", "result": "Active"},
      {"measurement": "Activity", "setting": "[2]", "result": "inactive"},
      {"measurement": "IC50", "setting": "Platelet", "result": 950, "unit": "nM"},
      {"measurement": "DC50", "setting": "[3]", "result": 11.6, "unit": "nM"},
      {"measurement": "IC50", "setting": "RS4-11", "result": 11.3, "unit": "nM"},
      {"measurement": "IC50", "setting": "MOLT-4 [4]", "result": 15.9, "unit": "nM"},
      {"measurement": "Activity", "setting": "MOLT-4 [5]", "result": "Active"},
      {"measurement": "Activity", "setting": "MOLT-4 [6]", "result": "Active"},
      {"measurement": "Activity", "setting": "MOLT-4 [7]", "result": 25, "unit": "%"},
      {"measurement": "Activity", "setting": "MOLT-4 [8]", "result": 21, "unit": "%"},
      {"measurement": "Activity", "setting": "MOLT-4 [9]", "result": 13, "unit": "%"},
      {"measurement": "Ki", "setting": "Bcl-2-like protein 1", "result": 2.59, "unit": "nM"},
      {"measurement": "Kd", "setting": "[10]", "result": 0.65, "unit": "nM"},
      {"measurement": "Activity", "setting": "[11]", "result": "Active"},
      {"measurement": "Activity", "setting": "[12]", "result": "Active"},
      {"measurement": "Activity", "setting": "[13]", "result": "Active"},
      {"measurement": "Activity", "setting": "[14]", "result": "Active"},
      {"measurement": "Activity", "setting": "[15]", "result": "inactive"},
      {"measurement": "Activity", "setting": "[16]", "result": "inactive"}
    ]}
  ]
}
